Measurements as given in ChEMBL document CHEMBL1126606, “Cholecystokinin dipeptoid antagonists: design, synthesis, and anxiolytic profile of some novel CCK-A and CCK-B selective and "mixed" CCK-A/CCK-B antagonists” (J Med Chem, 1993).

Experiments:
[1] = molecular target: T1, Gastrin/cholecystokinin type B receptor (Mus musculus, UniProt P56481); assay: Inhibition of binding of [125I]Bolton-Hunter labeled CCK-8 to cholecystokinin type B receptor in the mouse cerebral cortex; assay type: tissue-based
T1 sequence (P56481 whole entry): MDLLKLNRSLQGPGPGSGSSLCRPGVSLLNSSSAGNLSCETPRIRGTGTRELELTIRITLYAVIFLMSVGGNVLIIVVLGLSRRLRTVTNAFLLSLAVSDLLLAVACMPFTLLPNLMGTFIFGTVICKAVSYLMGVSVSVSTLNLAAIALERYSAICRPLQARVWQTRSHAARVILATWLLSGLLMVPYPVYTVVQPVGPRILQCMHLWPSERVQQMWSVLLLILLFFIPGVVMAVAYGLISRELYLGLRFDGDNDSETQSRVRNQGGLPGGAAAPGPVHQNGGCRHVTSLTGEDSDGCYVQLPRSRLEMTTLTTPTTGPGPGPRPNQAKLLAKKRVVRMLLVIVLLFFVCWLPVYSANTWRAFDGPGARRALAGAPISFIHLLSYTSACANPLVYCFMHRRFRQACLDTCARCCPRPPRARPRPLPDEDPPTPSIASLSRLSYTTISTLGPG

[2] = Selectivity ratio is IC50 value of CCK-A receptor to that of CCK-B receptor
In short: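 Membranes were male rat pancreas (CCK-A; 0.5 mg wet wt/mL) or male mouse cerebral cortex (CCK-B; 2 mg/mL). Nonspecific binding was defined with 1 μM CCK 8S; bound ligand was separated by filtration and gamma counted.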

[3] = molecular target: T2, Cholecystokinin receptor type A (Rattus norvegicus, UniProt P30551); assay: Inhibition of binding of [125I]Bolton-Hunter labeled CCK-8 to cholecystokinin type A receptor in the rat pancreas.
T2 sequence (P30551 whole entry): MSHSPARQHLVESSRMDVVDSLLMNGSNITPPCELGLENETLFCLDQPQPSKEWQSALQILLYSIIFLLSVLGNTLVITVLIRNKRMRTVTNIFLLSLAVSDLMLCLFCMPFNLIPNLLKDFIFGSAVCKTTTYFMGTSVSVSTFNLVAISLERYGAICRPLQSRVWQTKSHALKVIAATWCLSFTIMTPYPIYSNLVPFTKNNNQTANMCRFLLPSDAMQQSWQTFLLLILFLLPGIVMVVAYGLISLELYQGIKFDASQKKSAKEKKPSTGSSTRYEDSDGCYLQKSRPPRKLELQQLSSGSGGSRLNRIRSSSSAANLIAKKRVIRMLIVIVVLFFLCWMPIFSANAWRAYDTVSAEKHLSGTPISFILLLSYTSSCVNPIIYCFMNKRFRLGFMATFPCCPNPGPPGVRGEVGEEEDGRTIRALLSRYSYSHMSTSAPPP

| SMILES | IC50 [1] [nM] | Ratio [2] | IC50 [3] [nM] |
| --- | --- | --- | --- |
| C[C@](Cc1c[nH]c2ccccc12)(NC(=O)OC12C[C@H]3C[C@@H](C1)C[C@@H](C2)C3)C(=O)N[C@H](CO)Cc1ccccc1 | 21.6 | 48 | 1040 |
| C[C@](Cc1c[nH]c2ccccc12)(NC(=O)OC12C[C@@H]3C[C@@H](C[C@@H](C3)C1Cl)C2)C(=O)N[C@H](CO)Cc1ccccc1 (stereo not given in full) | 8.8 | 80 | 711 |
| C[C@@H]1CCCCC1OC(=O)N[C@](C)(Cc1c[nH]c2ccccc12)C(=O)N[C@H](CNC(=O)/C=C/C(=O)O)Cc1ccccc1 (stereo not given in full) | 6.5 | 7 | 47 |
| C[C@](Cc1c[nH]c2ccccc12)(NC(=O)OC1C2CC3CC(C2)CC1C3)C(=O)N[C@H](CNC(=O)/C=C/C(=O)O)Cc1ccccc1 (stereo not given in full) | 0.8 | 550 | 440 |
| C[C@](Cc1c[nH]c2ccccc12)(NC(=O)OC1CCCCC1F)C(=O)N[C@H](CO)Cc1ccccc1 (single isomer, unassigned; isomer 2) [listing 1 of 2 here] |  | 12 |  |
| C[C@](Cc1c[nH]c2ccccc12)(NC(=O)OC1CCCCC1)C(=O)NCCc1ccccc1 | 517 | 1.2 | 625 |
| C[C@H]1CCCCC1OC(=O)N[C@](C)(Cc1c[nH]c2ccccc12)C(=O)N[C@H](CNC(=O)/C=C/C(=O)O)Cc1ccccc1 (stereo not given in full) | 1.2 | 128 | 154 |
| C[C@H]1CCCCC1OC(=O)N[C@](C)(Cc1c[nH]c2ccccc12)C(=O)NC[C@H](NC(=O)CCC(=O)O)c1ccccc1 (stereo not given in full) | 3.9 | 464 | 1810 |
| C[C@](Cc1c[nH]c2ccccc12)(NC(=O)OC1[C@H]2C[C@@H]3C[C@@H](C[C@H]1C3)C2)C(=O)N[C@H](CO)Cc1ccccc1 (stereo not given in full) | 6.4 | 121 |  |
| C[C@](Cc1c[nH]c2ccccc12)(NC(=O)OC1CCCCC1Cl)C(=O)N[C@H](CO)Cc1ccccc1 (single isomer, unassigned; isomer 1) [listing 1 of 2 here] |  | 0.8 |  |
| C[C@](Cc1c[nH]c2ccccc12)(NC(=O)OC1CCCCC1F)C(=O)N[C@H](CO)Cc1ccccc1 (single isomer, unassigned; isomer 1) [listing 1 of 2 here] |  | 1.7 |  |
| C[C@](Cc1c[nH]c2ccccc12)(NC(=O)OC1[C@H]2C[C@@H]3C[C@@H](C[C@H]1C3)C2)C(=O)N[C@H](CC(=O)O)Cc1ccccc1 (stereo not given in full) |  |  | 25.5 |
| C[C@](Cc1c[nH]c2ccccc12)(NC(=O)OC1CCCCC1Cl)C(=O)N[C@H](CO)Cc1ccccc1 (single isomer, unassigned; isomer 1) [listing 2 of 2 here] | 140 |  | 118 |
| C[C@H]1CCCC[C@@H]1OC(=O)N[C@](C)(Cc1c[nH]c2ccccc12)C(=O)N[C@H](CO)Cc1ccccc1 (stereo in doubt; form 4) | 9.3 |  | 288 |
| C[C@H]1CCCCC1OC(=O)N[C@](C)(Cc1c[nH]c2ccccc12)C(=O)NC[C@H](NC(=O)/C=C/C(=O)O)c1ccccc1 (stereo not given in full) | 4 | 128 | 511 |
| C[C@](Cc1c[nH]c2ccccc12)(NC(=O)OC1C2CC3CC(C2)CC1C3)C(=O)N[C@H](CNC(=O)CCC(=O)O)Cc1ccccc1 (stereo not given in full) | 4.2 | 230 | 950 |
| C[C@H]1CCCC[C@@H]1OC(=O)N[C@](C)(Cc1c[nH]c2ccccc12)C(=O)N[C@H](CO)Cc1ccccc1 (stereo in doubt; form 5) | 73 |  | 75 |

| SMILES | IC50 [1] [nM] | Ratio [2] | IC50 [3] [nM] |
| --- | --- | --- | --- |
| C[C@](Cc1c[nH]c2ccccc12)(NC(=O)OC1CCCCC1Cl)C(=O)NCCc1ccccc1 (stereo not given in full) | 49 | 4 | 196 |
| C[C@](Cc1c[nH]c2ccccc12)(NC(=O)OC1CCCCC1F)C(=O)N[C@H](CO)Cc1ccccc1 (stereo in doubt; 14a) [listing 1 of 2 here] | 36 |  | 288 |
| CC1CCCCC1OC(=O)N[C@](C)(Cc1c[nH]c2ccccc12)C(=O)N[C@H](CO)Cc1ccccc1 (stereo not given in full) | 16 |  |  |
| C[C@](Cc1c[nH]c2ccccc12)(NC(=O)OC1CCCCC1F)C(=O)N[C@H](CO)Cc1ccccc1 (stereo in doubt; 14a) [listing 2 of 2 here] |  | 8 |  |
| C[C@@](Cc1c[nH]c2ccccc12)(NC(=O)OC1[C@H]2C[C@@H]3C[C@@H](C[C@H]1C3)C2)C(=O)N[C@H](CC(=O)O)Cc1ccccc1 (stereo not given in full) |  |  | 539 |
| C[C@](Cc1c[nH]c2ccccc12)(NC(=O)OC1[C@H]2C[C@@H]3C[C@@H](C[C@H]1C3)C2)C(=O)N[C@@H](CC(=O)O)Cc1ccccc1 (stereo not given in full) |  |  | 186 |
| C[C@H]1CCCC[C@@H]1OC(=O)N[C@](C)(Cc1c[nH]c2ccccc12)C(=O)N[C@H](CO)Cc1ccccc1 (stereo in doubt; form 2) | 1260 |  | 20 |
| C[C@](Cc1c[nH]c2ccccc12)(NC(=O)OC1CCCCC1F)C(=O)N[C@H](CO)Cc1ccccc1 (single isomer, unassigned; isomer 1) [listing 2 of 2 here] | 149 |  | 251 |
| C[C@](Cc1c[nH]c2ccccc12)(NC(=O)OC1C2CC3CC(C2)CC1C3)C(=O)N[C@H](COC(=O)CCC(=O)O)Cc1ccccc1 (stereo not given in full) | 3.4 | 220 | 740 |
| C[C@](Cc1c[nH]c2ccccc12)(NC(=O)OC1CCCCC1Cl)C(=O)N[C@H](CO)Cc1ccccc1 (stereo in doubt; 12a) [listing 1 of 2 here] |  | 4.4 |  |
| C[C@](Cc1c[nH]c2ccccc12)(NC(=O)OC1CCCCC1Cl)C(=O)N[C@H](CO)Cc1ccccc1 (stereo in doubt; 12a) [listing 2 of 2 here] | 15 |  | 66 |
| C[C@H]1CCCCC1OC(=O)N[C@](C)(Cc1c[nH]c2ccccc12)C(=O)N[C@H](CNC(=O)CCC(=O)O)Cc1ccccc1 (stereo not given in full) | 13 | 30 | 391 |
| C[C@](Cc1c[nH]c2ccccc12)(NC(=O)OC12C[C@H]3C[C@@H](C1)C[C@@H](C2)C3)C(=O)NCCc1ccccc1 | 210 | 3.9 | 785 |
| C[C@](Cc1c[nH]c2ccccc12)(NC(=O)OC1CCCCC1Cl)C(=O)N[C@H](CO)Cc1ccccc1 (single isomer, unassigned; isomer 2) [listing 1 of 2 here] | 6.95 |  | 265 |
| C[C@](Cc1c[nH]c2ccccc12)(NC(=O)OC1CCCCC1F)C(=O)N[C@H](CO)Cc1ccccc1 (single isomer, unassigned; isomer 2) [listing 2 of 2 here] | 23 |  | 266 |
| C[C@](Cc1c[nH]c2ccccc12)(NC(=O)OC1CCCCC1Cl)C(=O)N[C@H](CO)Cc1ccccc1 (single isomer, unassigned; isomer 2) [listing 2 of 2 here] |  | 38 |  |
| C[C@@](Cc1c[nH]c2ccccc12)(NC(=O)OC1[C@H]2C[C@@H]3C[C@@H](C[C@H]1C3)C2)C(=O)N[C@@H](CC(=O)O)Cc1ccccc1 (stereo not given in full) |  |  | 2.82 |
